Measurements as given in ChEMBL document CHEMBL1122813, “Synthesis and antibacterial activity of 2-[(methoxycarbonyl)methylene]cephalosporins” (1984).
Converted amounts (≈) assume the structure as drawn.

Assays:
[1] = test system: Serratia marcescens; test: In vitro antibacterial activity against Serratia marcescens strain 20019; assay type: functional
Method in brief: (§1)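 MIC by serial twofold dilution of compound in Mueller-Hinton agar. The agar surface or broth was inoculated with a suitably diluted 18-24-h broth culture, then incubated at 37 °C for 17 h. MIC was read as the lowest concentration inhibiting visible growth.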

[2] = test system: Escherichia coli; test: In vitro antibacterial activity against Escherichia coli strain 20341; assay type: functional; method in brief: as §1
[3] = test system: Staphylococcus aureus; test: In vitro antibacterial activity against Staphylococcus aureus strain 9537; assay type: functional
Method in brief: (§2)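 MIC by serial twofold dilution in Mueller-Hinton agar. Agar surface or broth inoculated with a suitably diluted 18-24-h broth culture. Plates and broth tubes incubated at 37 °C for 17 h. MIC taken as the lowest concentration that inhibited visible growth.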

[4] = test system: Proteus mirabilis; test: In vitro antibacterial activity against Proteus mirabilis strain 9716; assay type: functional; method in brief: as §1
[5] = test system: Escherichia coli; test: In vitro antibacterial activity against Escherichia coli strain 15119; assay type: functional; method in brief: as §1
[6] = test system: Providencia rettgeri; test: In vitro antibacterial activity against Providencia rettgeri strain 21203; assay type: functional; method in brief: as §1
[7] = test system: Proteus mirabilis; test: In vitro antibacterial activity against Proteus mirabilis strain 9900; assay type: functional; method in brief: as §1
[8] = test system: Staphylococcus aureus; test: In vitro antibacterial activity against Staphylococcus aureus strain 9606 (Penicillin resistant); assay type: functional; method in brief: as §2
[9] = test system: Enterobacter cloacae; test: In vitro antibacterial activity against Enterobacter cloacae strain 9659; assay type: functional; method in brief: as §1
[10] = test system: Enterococcus faecalis; test: In vitro antibacterial activity against Streptococcus faecalis strain 20688; assay type: functional; method in brief: as §1
[11] = test system: Klebsiella pneumoniae; test: In vitro antibacterial activity against Klebsiella pneumoniae strain 20468; assay type: functional; method in brief: as §1
[12] = test system: Streptococcus pneumoniae; test: In vitro antibacterial activity against Streptococcus pneumoniae strain 9585; assay type: functional; method in brief: as §1
[13] = test system: Streptococcus pyogenes; test: In vitro antibacterial activity against Streptococcus pyogenes strain 9604; assay type: functional; method in brief: as §1
[14] = test system: Morganella morganii; test: In vitro antibacterial activity against Morganella morganii strain 15153; assay type: functional; method in brief: as §1
[15] = test system: Staphylococcus aureus; test: In vitro antibacterial activity against Staphylococcus aureus strain 9537 + 50% serum; assay type: functional
Method in brief: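 Serial twofold dilution MIC with 50% human serum present. Mueller-Hinton agar or broth was inoculated with a suitably diluted 18-24-h broth culture and incubated at 37 °C for 17 h. The endpoint was the lowest concentration that stopped visible growth.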

[16] = test system: Enterobacter cloacae; test: In vitro antibacterial activity against Enterobacter cloacae strain 9656; assay type: functional; method in brief: as §1
[17] = test system: Klebsiella pneumoniae; test: In vitro antibacterial activity against Klebsiella pneumoniae strain 15130; assay type: functional; method in brief: as §1
[18] = test system: Providencia rettgeri; test: In vitro antibacterial activity against Providencia rettgeri strain 21203

Row | SMILES | MIC [1] | MIC [2] | MIC [3] | MIC [4] | MIC [5] | MIC [6] | MIC [7] | MIC [8] | MIC [9] | MIC [10] | MIC [11] | MIC [12] | MIC [13] | MIC [14] | MIC [15] | MIC [16] | MIC [17] | MIC [18]
1 | CO/N=C(/C(=O)NC1C(=O)N2C(C(=O)O)=C(C)/C(=C/C(=O)OC)SC12)c1csc(N)n1.O=C(O)C(F)(F)F (stereo unspecified) | > 125 µg/mL | 2 µg/mL | 2 µg/mL | 16 µg/mL | 2 µg/mL | 32 µg/mL | 2 µg/mL | 4 µg/mL | > 125 µg/mL | 63 µg/mL | 32 µg/mL | 0.016 µg/mL | 0.016 µg/mL | > 125 µg/mL | 125 µg/mL | > 125 µg/mL | 16 µg/mL | 
2 | COC(=O)/C=C1\SC2C(NC(=O)C(N)c3ccccc3)C(=O)N2C(C(=O)O)=C1C.O=C(O)C(F)(F)F (stereo unspecified) | > 125 µg/mL | > 125 µg/mL | 1 µg/mL | > 125 µg/mL | > 125 µg/mL | > 125 µg/mL | > 125 µg/mL | > 125 µg/mL | > 125 µg/mL | 63 µg/mL | > 125 µg/mL | 0.13 µg/mL | 0.025 µg/mL | > 125 µg/mL | 32 µg/mL | > 125 µg/mL | > 125 µg/mL | 
3 | CO/N=C(/C(=O)NC1C(=O)N2C(C(=O)O)=C(C)/C(=C/C(=O)OC)SC12)c1ccco1 (stereo unspecified) | > 125 µg/mL | 63 µg/mL (≈ 145 µM) | 2 µg/mL (≈ 4.59 µM) | 4 µg/mL (≈ 9.19 µM) | 16 µg/mL (≈ 36.7 µM) | 32 µg/mL (≈ 73.5 µM) | 4 µg/mL (≈ 9.19 µM) | 4 µg/mL (≈ 9.19 µM) | > 125 µg/mL | 32 µg/mL (≈ 73.5 µM) | > 125 µg/mL | 0.25 µg/mL (≈ 0.574 µM) | 0.25 µg/mL (≈ 0.574 µM) | 63 µg/mL (≈ 145 µM) | 63 µg/mL | 63 µg/mL (≈ 145 µM) | 16 µg/mL (≈ 36.7 µM) | 
4 | COC(=O)/C=C1\SC2C(NC(=O)C(O)c3ccccc3)C(=O)N2C(C(=O)O)=C1C (stereo unspecified) | > 125 µg/mL | > 125 µg/mL | 0.5 µg/mL (≈ 1.19 µM) | > 125 µg/mL | > 125 µg/mL | > 125 µg/mL | 63 µg/mL (≈ 151 µM) | > 125 µg/mL | > 125 µg/mL | 16 µg/mL (≈ 38.2 µM) | > 125 µg/mL | 0.25 µg/mL (≈ 0.597 µM) | 0.25 µg/mL (≈ 0.597 µM) | > 125 µg/mL | 32 µg/mL | > 125 µg/mL | > 125 µg/mL | 
5 | COC(=O)/C=C1\SC2C(NC(=O)Cc3cccs3)C(=O)N2C(C(=O)O)=C1COC(C)=O (stereo unspecified) | > 125 µg/mL | > 125 µg/mL | 2 µg/mL (≈ 4.29 µM) | 125 µg/mL (≈ 268 µM) | 125 µg/mL (≈ 268 µM) | > 125 µg/mL | 125 µg/mL (≈ 268 µM) | 2 µg/mL (≈ 4.29 µM) | > 125 µg/mL | 4 µg/mL (≈ 8.57 µM) | 63 µg/mL (≈ 135 µM) | 0.13 µg/mL (≈ 0.279 µM) | 0.5 µg/mL (≈ 1.07 µM) | > 125 µg/mL | 63 µg/mL | > 125 µg/mL | > 125 µg/mL | 
6 | COC(=O)/C=C1\SC2C(NC(=O)Cc3cccs3)C(=O)N2C(C(=O)O)=C1C (stereo unspecified) | > 125 µg/mL | 125 µg/mL (≈ 306 µM) | 0.13 µg/mL (≈ 0.318 µM) | 32 µg/mL (≈ 78.3 µM) | 63 µg/mL (≈ 154 µM) | 63 µg/mL (≈ 154 µM) | 16 µg/mL (≈ 39.2 µM) | 2 µg/mL (≈ 4.9 µM) | > 125 µg/mL | 2 µg/mL (≈ 4.9 µM) | > 125 µg/mL | 0.25 µg/mL (≈ 0.612 µM) | 2 µg/mL (≈ 4.9 µM) | 125 µg/mL (≈ 306 µM) | 63 µg/mL | > 125 µg/mL | 125 µg/mL (≈ 306 µM) | 
7 | COC(=O)/C=C1/SC2C(NC(=O)Cc3cccs3)C(=O)N2C(C(=O)O)=C1C (stereo unspecified) | 4 µg/mL (≈ 9.79 µM) | 125 µg/mL (≈ 306 µM) | 0.06 µg/mL (≈ 0.147 µM) | 4 µg/mL (≈ 9.79 µM) | 125 µg/mL (≈ 306 µM) | 4 µg/mL (≈ 9.79 µM) | 32 µg/mL (≈ 78.3 µM) | 1 µg/mL (≈ 2.45 µM) | > 125 µg/mL | 8 µg/mL (≈ 19.6 µM) | > 125 µg/mL | 0.5 µg/mL (≈ 1.22 µM) | 2 µg/mL (≈ 4.9 µM) | 16 µg/mL (≈ 39.2 µM) | 63 µg/mL | > 125 µg/mL | > 125 µg/mL | 
8 | CC(=O)OCC1=C(C(=O)O)N2C(=O)[C@@H](NC(=O)Cc3cccs3)[C@H]2SC1 [CEPHALOTHIN] | > 125 µg/mL | 32 µg/mL (≈ 80.7 µM) | 0.06 µg/mL (≈ 0.151 µM) | 8 µg/mL (≈ 20.2 µM) | 16 µg/mL (≈ 40.4 µM) |  | 1 µg/mL (≈ 2.52 µM) | 0.5 µg/mL (≈ 1.26 µM) | > 125 µg/mL | 32 µg/mL (≈ 80.7 µM) | > 125 µg/mL | 0.03 µg/mL (≈ 0.0757 µM) | 0.06 µg/mL (≈ 0.151 µM) | > 125 µg/mL | 2 µg/mL | > 125 µg/mL | 16 µg/mL (≈ 40.4 µM) | 63 µg/mL (≈ 159 µM)
